Reference: ChEMBL document CHEMBL2040727, “Substituted thiazoles VI. Synthesis and antitumor activity of new 2-acetamido- and 2 or 3-propanamido-thiazole analogs” (2012)

System: PC-3
Assay: Growth inhibition of human PC3 cells at 10 uM after 48 hrs by coulter counter analysis
Format: functional
Details: PC-3, 48 h, read-out: GI
Procedure, shortened: (§1)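 Single-dose NCI 60-line panel screen of test compounds. Cells grown in RPMI 1640 with 10% FBS. Compounds dissolved in DMSO, then diluted in phosphate buffer saline (final DMSO below 1%). Wells run in duplicate at 6 × 10⁴ cells/ml. Controls held PBS and DMSO at matching dilutions. Incubation 48 h at 37 °C under humidified 5% CO2. Cells diluted tenfold in saline and counted by Coulter counter. Percent growth inhibition taken from mean-graph of treated-cell growth.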

Question: For `Cc1cnc(NC(=O)CN2CCN(C)CC2)s1`, which inhibition of growth at 10 µM is on record?
Answer: < 10%

Question: Which inhibition of growth at 10 µM does the source give for `Cc1cnc(NC(=O)CN2CCN(c3ccccc3)CC2)s1` here?
Answer: < 10%

System: A549
Assay: Growth inhibition of human A549/ATCC cells at 10 uM after 48 hrs by coulter counter analysis
Format: functional
Details: A549, 48 h, read-out: GI
Procedure, shortened: as §1

Question: How did the inhibition of growth at 10 µM turn out when `Cc1cnc(NC(=O)CN2CCN(C)CC2)s1` was run?
Answer: < 10%

Question: How did the inhibition of growth at 10 µM turn out when `Cc1cnc(NC(=O)CN2CCN(c3ccccc3)CC2)s1` was run?
Answer: < 10%

System: NCI-H23
Assay: Growth inhibition of human NCI-H23 cells at 10 uM after 48 hrs by coulter counter analysis
Format: functional
Details: NCI-H23, 48 h, read-out: GI
Procedure, shortened: as §1

Question: `Cc1cnc(NC(=O)CN2CCN(C)CC2)s1` was tested. Which inhibition of growth at 10 µM did it give?
Answer: < 10%

Question: How did the inhibition of growth at 10 µM turn out when `Cc1cnc(NC(=O)CN2CCN(c3ccccc3)CC2)s1` was run?
Answer: < 10%

System: HCT-116
Assay: Growth inhibition of human HCT116 cells at 10 uM after 48 hrs by coulter counter analysis
Format: functional
Details: HCT-116, 48 h, read-out: GI
Procedure, shortened: as §1

Question: How did the inhibition of growth at 10 µM turn out when `Cc1cnc(NC(=O)CN2CCN(C)CC2)s1` was run?
Answer: < 10%

Question: For `Cc1cnc(NC(=O)CN2CCN(c3ccccc3)CC2)s1`, which inhibition of growth at 10 µM is on record?
Answer: < 10%

System: DU-145
Assay: Growth inhibition of human DU145 cells at 10 uM after 48 hrs by coulter counter analysis
Format: functional
Details: DU-145, 48 h, read-out: GI
Procedure, shortened: as §1

Question: With `Cc1cnc(NC(=O)CN2CCN(C)CC2)s1` as the compound, how does the inhibition of growth at 10 µM read?
Answer: < 10%

Question: Which inhibition of growth at 10 µM does the source give for `Cc1cnc(NC(=O)CN2CCN(c3ccccc3)CC2)s1` here?
Answer: < 10%

System: U-251
Assay: Growth inhibition of human U251 cells at 10 uM after 48 hrs by coulter counter analysis
Format: functional
Details: U-251, 48 h, read-out: GI
Procedure, shortened: (§2)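 Single-dose screen in the NCI 60 cell line panel. Cells grown in RPMI 1640 with 10% FBS. Compounds dissolved in DMSO and diluted in phosphate buffered saline, final DMSO under 1%. Duplicate wells seeded from culture at 6 × 10⁴ cells/ml. Incubated 48 h at 37 °C, humidified, 5% CO2. Cells diluted tenfold in saline and Coulter-counted. Percent growth inhibition computed against PBS/DMSO controls.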

Question: For `Cc1cnc(NC(=O)CN2CCN(C)CC2)s1`, which inhibition of growth at 10 µM is on record?
Answer: < 10%

Question: For `Cc1cnc(NC(=O)CN2CCN(c3ccccc3)CC2)s1`, which inhibition of growth at 10 µM is on record?
Answer: < 10%

System: HL-60(TB)
Assay: Growth inhibition of human HL-60(TB) cells at 10 uM after 48 hrs by coulter counter analysis
Format: functional
Details: HL-60, 48 h, read-out: GI
Procedure, shortened: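 Cells grown in RPMI 1640 with 10% FBS. Compound was dissolved in DMSO and diluted in PBS (under 1% DMSO final), then added in duplicate wells to culture at 6 × 10⁴ cells/ml. PBS/DMSO vehicle controls were included. Incubated at 37 °C, humidified 5% CO₂, for 48 h. Cells were diluted 10-fold in saline and Coulter-counted. Single-dose NCI-60 screen, read as percent growth inhibition.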

Question: How did the inhibition of growth at 10 µM turn out when `Cc1cnc(NC(=O)CN2CCN(C)CC2)s1` was run?
Answer: < 10%

Question: Which inhibition of growth at 10 µM does the source give for `Cc1cnc(NC(=O)CN2CCN(c3ccccc3)CC2)s1` here?
Answer: < 10%

System: HOP-62
Assay: Growth inhibition of human HOP62 cells at 10 uM after 48 hrs by coulter counter analysis
Format: functional
Details: HOP-62, 48 h, read-out: GI
Procedure, shortened: as §1

Question: With `Cc1cnc(NC(=O)CN2CCN(C)CC2)s1` as the compound, how does the inhibition of growth at 10 µM read?
Answer: < 10%

Question: With `Cc1cnc(NC(=O)CN2CCN(c3ccccc3)CC2)s1` as the compound, how does the inhibition of growth at 10 µM read?
Answer: < 10%

System: SNB-75
Assay: Growth inhibition of human SNB75 cells at 10 uM after 48 hrs by coulter counter analysis
Format: functional
Details: SNB-75, 48 h, read-out: GI
Procedure, shortened: as §2

Question: For `Cc1cnc(NC(=O)CN2CCN(C)CC2)s1`, which inhibition of growth at 10 µM is on record?
Answer: < 10%

Question: For `Cc1cnc(NC(=O)CN2CCN(c3ccccc3)CC2)s1`, which inhibition of growth at 10 µM is on record?
Answer: < 10%

System: EKVX
Assay: Growth inhibition of human EKVX cells at 10 uM after 48 hrs by coulter counter analysis
Format: functional
Details: read-out: GI
Procedure, shortened: as §1

Question: How did the inhibition of growth at 10 µM turn out when `Cc1cnc(NC(=O)CN2CCN(C)CC2)s1` was run?
Answer: < 10%

Question: Which inhibition of growth at 10 µM does the source give for `Cc1cnc(NC(=O)CN2CCN(c3ccccc3)CC2)s1` here?
Answer: 12.1%

System: MOLT-4
Assay: Growth inhibition of human MOLT4 cells at 10 uM after 48 hrs by coulter counter analysis
Format: functional
Details: MOLT-4, 48 h, read-out: GI
Procedure, shortened: as §1

Question: With `Cc1cnc(NC(=O)CN2CCN(C)CC2)s1` as the compound, how does the inhibition of growth at 10 µM read?
Answer: < 10%

Question: `Cc1cnc(NC(=O)CN2CCN(c3ccccc3)CC2)s1` was tested. Which inhibition of growth at 10 µM did it give?
Answer: < 10%

System: HT-29
Assay: Growth inhibition of human HT-29 cells at 10 uM after 48 hrs by coulter counter analysis
Format: functional
Details: HT-29, 48 h, read-out: GI
Procedure, shortened: as §1

Question: `Cc1cnc(NC(=O)CN2CCN(C)CC2)s1` was tested. Which inhibition of growth at 10 µM did it give?
Answer: < 10%

Question: Which inhibition of growth at 10 µM does the source give for `Cc1cnc(NC(=O)CN2CCN(c3ccccc3)CC2)s1` here?
Answer: < 10%

System: NCI-H460
Assay: Growth inhibition of human NCI-H460 cells at 10 uM after 48 hrs by coulter counter analysis
Format: functional
Details: NCI-H460, 48 h, read-out: GI
Procedure, shortened: as §1

Question: With `Cc1cnc(NC(=O)CN2CCN(C)CC2)s1` as the compound, how does the inhibition of growth at 10 µM read?
Answer: < 10%

Question: How did the inhibition of growth at 10 µM turn out when `Cc1cnc(NC(=O)CN2CCN(c3ccccc3)CC2)s1` was run?
Answer: < 10%

System: SNB-19
Assay: Growth inhibition of human SNB19 cells at 10 uM after 48 hrs by coulter counter analysis
Format: functional
Details: SNB-19, 48 h, read-out: GI
Procedure, shortened: as §1

Question: Which inhibition of growth at 10 µM does the source give for `Cc1cnc(NC(=O)CN2CCN(C)CC2)s1` here?
Answer: < 10%

Question: How did the inhibition of growth at 10 µM turn out when `Cc1cnc(NC(=O)CN2CCN(c3ccccc3)CC2)s1` was run?
Answer: < 10%

System: CCRF-CEM
Assay: Growth inhibition of human CCRF-CEM cells at 10 uM after 48 hrs by coulter counter analysis
Format: functional
Details: read-out: GI
Procedure, shortened: as §1

Question: Which inhibition of growth at 10 µM does the source give for `Cc1cnc(NC(=O)CN2CCN(C)CC2)s1` here?
Answer: 75.5%

Question: Which inhibition of growth at 10 µM does the source give for `Cc1cnc(NC(=O)CN2CCN(c3ccccc3)CC2)s1` here?
Answer: 69.3%

System: 786-0
Assay: Growth inhibition of human 786-0 cells at 10 uM after 48 hrs by coulter counter analysis
Format: functional
Details: 786-0, 48 h, read-out: GI
Procedure, shortened: as §1

Question: With `Cc1cnc(NC(=O)CN2CCN(C)CC2)s1` as the compound, how does the inhibition of growth at 10 µM read?
Answer: < 10%

Question: Which inhibition of growth at 10 µM does the source give for `Cc1cnc(NC(=O)CN2CCN(c3ccccc3)CC2)s1` here?
Answer: < 10%

System: SK-MEL-28
Assay: Growth inhibition of human SK-MEL-28 cells at 10 uM after 48 hrs by coulter counter analysis
Format: functional
Details: SK-MEL-28, 48 h, read-out: GI
Procedure, shortened: as §1

Question: How did the inhibition of growth at 10 µM turn out when `Cc1cnc(NC(=O)CN2CCN(C)CC2)s1` was run?
Answer: < 10%

Question: With `Cc1cnc(NC(=O)CN2CCN(c3ccccc3)CC2)s1` as the compound, how does the inhibition of growth at 10 µM read?
Answer: < 10%

System: K562
Assay: Growth inhibition of human K562 cells at 10 uM after 48 hrs by coulter counter analysis
Format: functional
Details: K562, 48 h, read-out: GI
Procedure, shortened: as §1

Question: With `Cc1cnc(NC(=O)CN2CCN(C)CC2)s1` as the compound, how does the inhibition of growth at 10 µM read?
Answer: < 10%

Question: How did the inhibition of growth at 10 µM turn out when `Cc1cnc(NC(=O)CN2CCN(c3ccccc3)CC2)s1` was run?
Answer: < 10%

System: RXF 393
Assay: Growth inhibition of human RXF393 cells at 10 uM after 48 hrs by coulter counter analysis
Format: functional
Details: RXF 393, 48 h, read-out: GI
Procedure, shortened: as §1

Question: With `Cc1cnc(NC(=O)CN2CCN(C)CC2)s1` as the compound, how does the inhibition of growth at 10 µM read?
Answer: < 10%

Question: `Cc1cnc(NC(=O)CN2CCN(c3ccccc3)CC2)s1` was tested. Which inhibition of growth at 10 µM did it give?
Answer: < 10%

System: A498
Assay: Growth inhibition of human A498 cells at 10 uM after 48 hrs by coulter counter analysis
Format: functional
Details: A498, 48 h, read-out: GI
Procedure, shortened: as §1

Question: For `Cc1cnc(NC(=O)CN2CCN(C)CC2)s1`, which inhibition of growth at 10 µM is on record?
Answer: < 10%

Question: How did the inhibition of growth at 10 µM turn out when `Cc1cnc(NC(=O)CN2CCN(c3ccccc3)CC2)s1` was run?
Answer: < 10%

System: CAKI-1
Assay: Growth inhibition of human Caki1 cells at 10 uM after 48 hrs by coulter counter analysis
Format: functional
Details: CAKI-1, 48 h, read-out: GI
Procedure, shortened: as §1

Question: For `Cc1cnc(NC(=O)CN2CCN(C)CC2)s1`, which inhibition of growth at 10 µM is on record?
Answer: < 10%

Question: With `Cc1cnc(NC(=O)CN2CCN(c3ccccc3)CC2)s1` as the compound, how does the inhibition of growth at 10 µM read?
Answer: < 10%
